This is an account of results in PubChem BioAssay.

Assay [1] is described as follows: Her2 expression decrease, cell viability multiplex – SKBR3 breast tumor cells, AlphaScreen, ATP viability, primary screen (AID 461;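 active = Her2 level under about 52% in both replicate screens, with viability over 70% of control, limit read from the data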;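 as to Her2 level: lower value means less Her2 protein in the cells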;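 as to viability: percent of carrier control wells set as 100% viability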). The settings on record: SKBR3 Her2 protein level, 18-24 h, measured here: SKBR3 viability, ATP luminescence, at 10 µM.
Assay [2] concerns the target Receptor tyrosine-protein kinase erbB-2 (Homo sapiens) (UniProt P04626). The assay is described as above. As to conditions: 18-24 h, at 10 µM, stronger effect = lower value.
A short description of assay [3]: reduced viability of SK-BR-3 breast cancer cells – cell-based, 24 h, human, pilot screen (AID 572;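 active = viability at or below 10% of carrier control in both of two separate runs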;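 also: compound exposure lasted between 18 and 24 h rather than exactly 24 h; 100% = carrier-treated control wells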). The settings on record: SK-BR-3 viability, CellTiter-Glo luminescence, at 10 µM, stronger effect = lower value. (In general: In ATP-based viability assays light output follows the ATP content of the culture.)
The nature of assay [4]: HUVEC growth inhibition – cell-based, human, primary screen (AID 575;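 active = viability at or below 30% in both replicate assays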;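 also: 100% = median of untreated cell wells with 0.1% DMSO on each plate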). As to conditions: HUVEC proliferation, CellTiter-Glo luminescence, 72 h; at 10 µM; stronger effect = lower value. In a few lines: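 material = primary HUVEC, no more than 12 passages | input = 1250 cells per well | controls = vehicle and MePR control wells | measured by = CTG luminescence | times = 72 h compound incubation | format = collagen-coated 384-well format | read-out = % viability vs DMSO wells | doses = single 10 µM dose, 0.1% DMSO, from 5x medium stock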

Assay [5] in a line: H69AR cell proliferation blockers – human, duplicate replicates, primary screen (AID 580).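 Also: 100% = mean luminescence of untreated wells and 0% = no signal.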 As to conditions: H69AR lung tumor cells viability, ATP luminescence, 72 h; at 10 µM; stronger effect = lower value.
Assay [6] in a line: MRP1 drug-resistance reversers in H69AR cells – cell-based, doxorubicin co-treatment, pilot screen (AID 601;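 active = viability loss from added drug above about 55%, and viability with drug at most 40%, in both replicates, limit read from the data, passing the limit was not always enough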). The settings on record: CellTiter-Glo, 72 h, at 10 µM; for differential viability (reversal): stronger effect = higher value.
Assay [7] in a line: yeast transport mutant growth inhibition pilot in 384-well plates, post-Golgi transport modulator project (AID 636; in the data active = inhibition above about 31%). As to conditions: absorbance 615 nm, about 18 h, stronger effect = higher value.
Assay [8] can be described thus: growth suppression of yeast trafficking mutant, preliminary HTS, modulators of trafficking downstream of Golgi apparatus project, 1536-format plate, OD 615 nm (AID 637; in the data active = inhibition above about 30%). The settings on record: yeast transport mutant growth, absorbance 615 nm, 18 h; stronger effect = higher value.
The mark [9] stands for this setting: H69AR cells + 2 uM doxorubicin, measured here: viability with 2 uM doxorubicin, stronger effect = lower value.
The mark [10] stands for this setting: H69AR cells, compound alone cytotoxicity.

Calls of active or inactive are those of the source.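 The calls were made as follows, unless noted: active = viability at or under a set limit in both replicates, limit being median viability minus 3 SD (cut at about 48% in these data, passing the limit was not always enough); inconclusive = at or under the limit in just one replicate; inactive = at or above the limit in both replicates.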

A word on the viability: it is a read-out of living cells in per cent, often relative to untreated cells. A word on the inhibition: it is the drop in the measured response relative to a control, in per cent.

Chain of Receptor tyrosine-protein kinase erbB-2 (Homo sapiens) (P04626 whole entry, looked up): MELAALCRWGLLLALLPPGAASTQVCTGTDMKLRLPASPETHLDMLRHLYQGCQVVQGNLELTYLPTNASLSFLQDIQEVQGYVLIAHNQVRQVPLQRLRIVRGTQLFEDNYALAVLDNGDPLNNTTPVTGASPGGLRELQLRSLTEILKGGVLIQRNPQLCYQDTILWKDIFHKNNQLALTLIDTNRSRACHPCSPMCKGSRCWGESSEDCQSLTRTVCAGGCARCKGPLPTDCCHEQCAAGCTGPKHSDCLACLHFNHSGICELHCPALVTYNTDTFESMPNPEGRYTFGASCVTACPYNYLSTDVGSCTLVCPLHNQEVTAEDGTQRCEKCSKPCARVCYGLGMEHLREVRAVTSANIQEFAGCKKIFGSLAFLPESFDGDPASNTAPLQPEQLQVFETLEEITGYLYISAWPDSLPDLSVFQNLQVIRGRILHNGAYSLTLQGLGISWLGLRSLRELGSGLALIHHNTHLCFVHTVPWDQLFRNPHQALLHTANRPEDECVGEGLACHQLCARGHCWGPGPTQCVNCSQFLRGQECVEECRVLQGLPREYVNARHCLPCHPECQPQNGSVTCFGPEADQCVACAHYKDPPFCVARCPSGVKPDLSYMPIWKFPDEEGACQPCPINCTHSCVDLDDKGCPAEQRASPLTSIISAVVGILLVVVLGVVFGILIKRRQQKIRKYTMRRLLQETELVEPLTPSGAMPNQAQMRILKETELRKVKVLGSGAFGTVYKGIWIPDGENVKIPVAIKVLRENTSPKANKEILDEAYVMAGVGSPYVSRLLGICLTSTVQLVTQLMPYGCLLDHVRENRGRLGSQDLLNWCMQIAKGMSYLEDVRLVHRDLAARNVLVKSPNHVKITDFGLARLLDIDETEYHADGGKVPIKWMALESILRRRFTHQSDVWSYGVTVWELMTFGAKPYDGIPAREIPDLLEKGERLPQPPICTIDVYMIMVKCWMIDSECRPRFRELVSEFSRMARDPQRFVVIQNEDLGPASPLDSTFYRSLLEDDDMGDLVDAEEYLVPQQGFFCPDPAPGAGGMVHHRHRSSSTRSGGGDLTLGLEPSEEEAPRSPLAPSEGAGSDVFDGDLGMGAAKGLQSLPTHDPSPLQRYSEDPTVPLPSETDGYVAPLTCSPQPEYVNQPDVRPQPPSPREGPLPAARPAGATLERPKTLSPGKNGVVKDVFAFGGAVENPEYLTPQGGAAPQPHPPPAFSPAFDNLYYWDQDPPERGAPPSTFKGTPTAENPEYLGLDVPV

As to `CC(C)C(NC(=O)c1ccccc1NC(=O)c1ccco1)C(=O)O` (stereo not given), the viability in assay [1] is 114%; in assay [3], 114% (inactive); in assay [4], 94.8% (inactive); in assay [5], 91.6% (inactive); in assay [6] (setting [9]), 89.1%; in assay [6] (setting [10]) it was 91.6%. In assay [2], the Her2 level was 77.5% (inactive). Also, the differential viability (reversal) in assay [6] (H69AR cells + 2 uM doxorubicin) is 2.44% (inactive). Moreover, the values for the inhibition in assay [7] and in assay [8] were -8.24% (inactive) and 6.98% (inactive), respectively.
As for `C=CCn1c(SCC(=O)c2ccc(OC)cc2)nnc1C(C)NC(=O)c1cccs1` (stereo not given), the viability was 102% in assay [1]; 102% (inactive) in assay [3]; 90.9% (inactive) in assay [4]; 87% (inactive) in assay [5]; 92.4% in assay [6] (setting [9]); 87% in assay [6] (setting [10]). In addition, in assay [2], the Her2 level is 88.5% (inactive). The differential viability (reversal) in assay [6] (H69AR cells + 2 uM doxorubicin) was -5.4% (inactive). Moreover, the inhibition in assay [7] is -0.26% (inactive); in assay [8] it was 7.67% (inactive).
For `CCOC(=O)N1CCN(C(=O)C2c3cc(OC)c(OC)cc3C(=O)N3CCc4ccccc4C23)CC1` (stereo not given), the viability in assay [1] is 116%; in assay [3] it was 116% (inactive); in assay [4], 102% (inactive); in assay [5], 95.7% (inactive); in assay [6] (setting [9]), 96.4%; in assay [6] (setting [10]) it was 95.7%. Further, the Her2 level in assay [2] was 97% (inactive). Besides, the differential viability (reversal) in assay [6] (H69AR cells + 2 uM doxorubicin) was -0.775% (inactive). Moreover, the inhibition in assay [7] was -6.4% (inactive); in assay [8] it was 0.49% (inactive).
Take `COc1ccc(NS(=O)(=O)c2c(C)[nH]c(=O)[nH]c2=O)c(OC)c1`: the viability in assay [1] was 88.5%; in assay [3], 88.5% (inactive); in assay [4], 97.9% (inactive); in assay [5] it was 90.8% (inactive); in assay [6] (setting [9]), 89.5%; in assay [6] (setting [10]) it was 90.8%. The Her2 level in assay [2] is 91% (inactive). Further, the differential viability (reversal) in assay [6] (H69AR cells + 2 uM doxorubicin) was 1.25% (inactive). For the same molecule, the inhibition in assay [7] is -0.39% (inactive); in assay [8] it was -4% (inactive).
For `Cc1cc(C)n(-c2nnc(C)n2/N=C/c2ccccc2F)n1`, the viability in assay [1] is 94%; in assay [3] it was 94% (inactive); in assay [4], 110% (inactive); in assay [5], 98.3% (inactive); in assay [6] (setting [9]) it was 84.9%; in assay [6] (setting [10]) it was 98.3%. Besides, the Her2 level in assay [2] is 89% (inactive). In addition, the differential viability (reversal) in assay [6] (H69AR cells + 2 uM doxorubicin) was 13.3% (inactive). In addition, the inhibition in assay [7] is -7.07% (inactive); in assay [8], 4.59% (inactive).
Turning to `CCC(C)(C)NC(=O)CN(Cc1ccc2c(c1)OCO2)C(=O)CCC(=O)Nc1ccccn1`, the viability in assay [1] was 132%; in assay [3] it was 132% (inactive); in assay [4] it was 105% (inactive); in assay [5], 92.5% (inactive); in assay [6] (setting [9]), 90.1%; in assay [6] (setting [10]), 92.5%. Moreover, the Her2 level in assay [2] is 118% (inactive). Besides, in assay [6] (H69AR cells + 2 uM doxorubicin), the differential viability (reversal) is 2.38% (inactive). Also, the figures for the inhibition in assay [7] and in assay [8] were -5.06% (inactive) and -2.3% (inactive), respectively.
In the case of `CCc1ccccc1OCCCCCNCCO`, the viability in assay [1] was 85.5%; in assay [3], 85.5% (inactive); in assay [4], 93.3% (inactive); in assay [5], 81.8% (inactive); in assay [6] (setting [9]) it was 87.4%; in assay [6] (setting [10]), 81.8%. In assay [2], the Her2 level is 91% (inactive). In addition, the differential viability (reversal) in assay [6] (H69AR cells + 2 uM doxorubicin) was -5.63% (inactive). Further, the figures for the inhibition in assay [7] and in assay [8] were -2.05% (inactive) and -1.5% (inactive), respectively.
As to `Cc1cc(Cl)ccc1OCCCC(=O)N1CCOCC1`, the viability is 90% in assay [1]; 90% (inactive) in assay [3]; 99.5% (inactive) in assay [4]; 87.7% (inactive) in assay [5]; 87.6% in assay [6] (setting [9]); 87.7% in assay [6] (setting [10]). Further, the Her2 level in assay [2] is 92.5% (inactive). The differential viability (reversal) in assay [6] (H69AR cells + 2 uM doxorubicin) is 0.08% (inactive). The inhibition in assay [7] was -5.39% (inactive); in assay [8] it was 11.2% (inactive).
Take `COc1ccccc1CN1C(=O)CCC1(C)C(=O)NC1CCCCCC1` (stereo not given): the viability in assay [1] is 83%; in assay [3], 83% (inactive); in assay [4], 101% (inactive); in assay [5], 98.1% (inactive); in assay [6] (setting [9]), 95.2%; in assay [6] (setting [10]), 98.1%. Besides, the Her2 level in assay [2] was 99% (inactive). In addition, the differential viability (reversal) in assay [6] (H69AR cells + 2 uM doxorubicin) is 2.86% (inactive). Moreover, the inhibition in assay [7] was -2.13% (inactive); in assay [8] it was 2.62% (inactive).
`Nc1nc(-n2cnnc2)nn1-c1ccccc1`: the viability in assay [1] is 92%; in assay [3], 92% (inactive); in assay [4], 85.6% (inactive); in assay [5], 101% (inactive); in assay [6] (setting [9]) it was 89.9%; in assay [6] (setting [10]), 101%. In addition, the Her2 level in assay [2] was 116% (inactive). The differential viability (reversal) in assay [6] (H69AR cells + 2 uM doxorubicin) is 11.4% (inactive). In addition, the inhibition in assay [7] was 0.13% (inactive); in assay [8], -8.5% (inactive).
In the case of `O=C(NCCC1=CCCCC1)C1CCN(C(=O)Nc2ccccc2)CC1`, the viability in assay [1] was 106%; in assay [3], 106% (inactive); in assay [4], 91.3% (inactive); in assay [5], 101% (inactive); in assay [6] (setting [9]), 95.7%; in assay [6] (setting [10]), 101%. For the same molecule, in assay [2], the Her2 level was 128% (inactive). The differential viability (reversal) in assay [6] (H69AR cells + 2 uM doxorubicin) was 5.69% (inactive). Besides, the inhibition in assay [7] was -2.21% (inactive); in assay [8], -2.33% (inactive).
For the molecule `C=CCn1c(C)cc(C(=O)CSc2nc3ccccc3c(=O)[nH]2)c1C`, the viability in assay [1] is 90.5%; in assay [3], 90.5% (inactive); in assay [4] it was 61.5% (inactive); in assay [5], 77.8% (inactive); in assay [6] (setting [9]), 81.8%; in assay [6] (setting [10]) it was 77.8%. In addition, the Her2 level in assay [2] was 92.5% (inactive). Moreover, the differential viability (reversal) in assay [6] (H69AR cells + 2 uM doxorubicin) is -4.06% (inactive). The figures for the inhibition in assay [7] and in assay [8] were 54.1% (active) and 37.6% (active), respectively.
As for `CCN(CC)C(=O)Cn1c(=O)n(Cc2ccccc2Cl)c2c1c(=O)n(C)c(=O)n2C`, the viability in assay [1] is 98%; in assay [3] it was 98% (inactive); in assay [4] it was 98.6% (inactive); in assay [5] it was 93.7% (inactive); in assay [6] (setting [9]), 89.5%; in assay [6] (setting [10]), 93.7%. For the same molecule, the Her2 level in assay [2] was 100% (inactive). Also, the differential viability (reversal) in assay [6] (H69AR cells + 2 uM doxorubicin) was 4.23% (inactive). The inhibition in assay [7] was -0.93% (inactive); in assay [8], -4.13% (inactive).
Turning to `CNC(=O)CSc1nnc(-c2cc(C)cc(C)c2)o1`, the viability in assay [1] is 94.5%; in assay [3], 94.5% (inactive); in assay [4] it was 93.4% (inactive); in assay [5], 108% (inactive); in assay [6] (setting [9]), 95.1%; in assay [6] (setting [10]), 108%. For the same molecule, in assay [2], the Her2 level was 99% (inactive). Further, the differential viability (reversal) in assay [6] (H69AR cells + 2 uM doxorubicin) was 13.4% (inactive). Also, the inhibition in assay [7] was -3.07% (inactive); in assay [8] it was -3.06% (inactive).
With `N#Cc1c(/N=C/c2ccco2)sc2c1CCC2`, the viability in assay [1] was 99%; in assay [3], 99% (inactive); in assay [4], 85.2% (inactive); in assay [5], 85.7% (inactive); in assay [6] (setting [9]), 87.1%; in assay [6] (setting [10]) it was 85.7%. Besides, in assay [2], the Her2 level was 139% (inactive). Moreover, the differential viability (reversal) in assay [6] (H69AR cells + 2 uM doxorubicin) is -1.43% (inactive). Moreover, the inhibition is -2.76% (inactive) in assay [7] and 11.2% (inactive) in assay [8].
